pKd: −log10 of the molar value. Values after ≈ are worked out from the molar mass of the structure shown. Active and inactive are the calls of the source. The calls are words filed in the database; no cut-off is given here.
Legend:
Escherichia coli [1] = assay: Antimicrobial activity against AcrAB-deficient Escherichia coli AG100AX harboring pBAD plasmid after 18 to 24 hrs by two fold dilution method; format: functional
Method in brief: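 Twofold agar dilution on LB agar containing the antimicrobial, inoculum 10⁴ CFU/spot. Growth was scored after 18–24 h at 37°C, and each MIC determination was repeated at least four times.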

Escherichia coli [2] = assay: Antimicrobial activity against AcrAB-deficient Escherichia coli AG100AX harboring pBADomegaydhE plasmid containing Escherichia coli multidrug efflux pump YdhE after 18 to 24 hrs by two fold dilution method; format: functional
Escherichia coli [3] = assay: Antimicrobial activity against AcrAB-deficient Escherichia coli AG100AX harboring pBADomeganorM plasmid containing Neisseria gonorrhoeae multidrug efflux pump NorM after 18 to 24 hrs by two fold dilution method; format: functional
Neisseria gonorrhoeae [4] = assay: Activity of Neisseria gonorrhoeae FA19 multidrug efflux protein NorM expressed in Escherichia coli AG100AX assessed as reduction in compound accumulation in presence of 100 mM NaCl by fluorimetric assay
Method in brief: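 Arabinose-induced (0.01%) AG100AX cells at OD600 1.0 were held in 0.1 M Tris-HCl pH 7.0 with ethidium bromide (20 μg/ml final), then 100 mM NaCl, or KCl for comparison, was added. At each time point a 1-ml sample was centrifuged at 4°C and washed, and fluorescence read at ex 500/em 580 nm.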

[5] = molecular target: T1, Multidrug resistance protein MdtK (Escherichia coli (strain K12), UniProt P37340); assay: Binding affinity to Escherichia coli K-12 multidrug efflux protein YdhE […] in presence of 0.02% DDM surfactant by fluorescence polarization assay
T1 sequence (P37340 whole entry): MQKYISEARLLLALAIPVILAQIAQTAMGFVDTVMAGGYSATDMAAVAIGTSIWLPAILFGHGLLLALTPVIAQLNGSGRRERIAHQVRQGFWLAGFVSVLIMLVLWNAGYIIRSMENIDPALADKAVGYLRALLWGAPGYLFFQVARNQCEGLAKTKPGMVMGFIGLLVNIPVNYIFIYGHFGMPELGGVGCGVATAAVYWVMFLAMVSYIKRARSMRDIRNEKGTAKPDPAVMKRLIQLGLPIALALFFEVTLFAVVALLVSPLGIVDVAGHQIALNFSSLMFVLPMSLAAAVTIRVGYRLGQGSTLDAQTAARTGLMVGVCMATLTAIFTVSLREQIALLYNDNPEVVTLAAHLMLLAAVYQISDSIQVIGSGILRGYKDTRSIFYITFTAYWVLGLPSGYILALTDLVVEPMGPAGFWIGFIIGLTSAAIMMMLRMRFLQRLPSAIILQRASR

[6] = Binding affinity to Neisseria gonorrhoeae FA19 multidrug efflux protein NorM expressed in Escherichia coli AG100AX in presence of 0.02% DDM surfactant by fluorescence polarization assay
Neisseria gonorrhoeae [7] = assay: Activity of Neisseria gonorrhoeae FA19 multidrug efflux protein NorM expressed in Escherichia coli AG100AX assessed as reduction in compound accumulation by fluorimetric assay
Method in brief: (§1)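 AG100AX cells carrying the pBAD-based plasmid were grown in LB with 0.01% L-arabinose at 37°C to OD600 1.0, washed, and resuspended to OD600 1.0 in 0.1 M Tris-HCl pH 7.0. Norfloxacin (100 μM final) or ethidium bromide (20 μg/ml final) was added and samples taken over time. CCCP (100 μM final) was added at 15 min. After a further 15 min, CCCP was removed and cells re-energized with 0.4% glucose. Maximum fluorescence was normalized to 100%.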

[8] = molecular target: T2, Multidrug resistance protein MdtK (Escherichia coli (strain K12)) (UniProt P37340); assay: Activity of Escherichia coli K-12 multidrug efflux protein YdhE expressed in Escherichia coli AG100AX assessed as reduction in compound accumulation by fluorimetric assay; method in brief: as §1
T2 sequence (whole entry): T1 sequence (P37340 whole entry)

[9] = molecular target: T2, Multidrug resistance protein MdtK (Escherichia coli (strain K12)); assay: Inhibition of Escherichia coli K-12 multidrug efflux protein YdhE expressed in Escherichia coli AG100AX assessed as assessed as increase in Norfloxacin accumulation at 100 uM after 15 mins by fluorimetric assay; method in brief: as §1
[10] = molecular target: T2, Multidrug resistance protein MdtK (Escherichia coli (strain K12)); assay: Inhibition of Escherichia coli K-12 multidrug efflux protein YdhE expressed in Escherichia coli AG100AX assessed as assessed as increase in ethidium bromide accumulation at 100 uM after 15 mins by fluorimetric assay; method in brief: as §1
Neisseria gonorrhoeae [11] = assay: Inhibition of Neisseria gonorrhoeae FA19 multidrug efflux protein NorM expressed in Escherichia coli AG100AX assessed as increase in ethidium bromide accumulation at 100 uM after 15 mins by fluorimetric assay; method in brief: as §1
Neisseria gonorrhoeae [12] = assay: Inhibition of Neisseria gonorrhoeae FA19 multidrug efflux protein NorM expressed in Escherichia coli AG100AX assessed as increase in Norfloxacin accumulation at 100 uM after 15 mins by fluorimetric assay; method in brief: as §1

CCn1cc(C(=O)O)c(=O)c2cc(F)c(N3CCNC(C)C3)c(F)c21 (stereo not drawn) [LOMEFLOXACIN]
MIC (Escherichia coli [1]): 0.016 µg/mL (≈ 0.0455 µM) | MIC (Escherichia coli [2]): 0.016 µg/mL (≈ 0.0455 µM) | MIC (Escherichia coli [3]): 0.032 µg/mL (≈ 0.0911 µM)

CCn1cc(C(=O)O)c(=O)c2cc(F)c(N3CCNCC3)cc21 [NORFLOXACIN]
MIC (Escherichia coli [1]): 0.008 µg/mL (≈ 0.0251 µM) | Activity (Neisseria gonorrhoeae [4]): Active | pKd [5]: 4.01 | MIC (Escherichia coli [2]): 0.016 µg/mL (≈ 0.0501 µM) | MIC (Escherichia coli [3]): 0.032 µg/mL (≈ 0.1 µM) | pKd [6]: 3.90

CN(C)[C@@H]1C(O)=C(C(N)=O)C(=O)[C@@]2(O)C(O)=C3C(=O)c4c(O)cccc4[C@@](C)(O)[C@H]3C[C@@H]12 [TETRACYCLINE]
MIC (Escherichia coli [1]): 1.25 µg/mL (≈ 2.81 µM) | MIC (Escherichia coli [2]): 1.25 µg/mL (≈ 2.81 µM) | MIC (Escherichia coli [3]): 1.25 µg/mL (≈ 2.81 µM)

GENTAMICIN
MIC (Escherichia coli [1]): 2.5 µg/mL | MIC (Escherichia coli [2]): 2.5 µg/mL | MIC (Escherichia coli [3]): 2.5 µg/mL

CN(C)c1ccc(C(=C2C=CC(=[N+](C)C)C=C2)c2ccc(N(C)C)cc2)cc1.[Cl-] [GENTIAN VIOLET]
MIC (Escherichia coli [1]): 0.625 µg/mL | MIC (Escherichia coli [2]): 2.5 µg/mL | MIC (Escherichia coli [3]): 2.5 µg/mL

COc1cccc2c1C(=O)c1c(O)c3c(c(O)c1C2=O)C[C@@](O)(C(=O)CO)C[C@@H]3O[C@H]1C[C@H](N)[C@H](O)[C@H](C)O1 [DOXORUBICIN]
MIC (Escherichia coli [1]): 1.56 µg/mL (≈ 2.87 µM) | MIC (Escherichia coli [2]): 6.25 µg/mL (≈ 11.5 µM) | MIC (Escherichia coli [3]): 6.25 µg/mL (≈ 11.5 µM)

CCn1cc(C(=O)O)c(=O)c2cc(F)c(N3CCNCC3)nc21 [ENOXACIN]
MIC (Escherichia coli [1]): 0.031 µg/mL (≈ 0.0968 µM) | MIC (Escherichia coli [2]): 0.063 µg/mL (≈ 0.197 µM) | MIC (Escherichia coli [3]): 0.063 µg/mL (≈ 0.197 µM)

O=C(N[C@H](CO)[C@H](O)c1ccc([N+](=O)[O-])cc1)C(Cl)Cl [CHLORAMPHENICOL]
MIC (Escherichia coli [1]): 0.625 µg/mL (≈ 1.93 µM) | MIC (Escherichia coli [2]): 0.625 µg/mL (≈ 1.93 µM) | MIC (Escherichia coli [3]): 0.625 µg/mL (≈ 1.93 µM)

CN[C@@H]1[C@H](O[C@H]2[C@H](O[C@H]3[C@H](O)[C@@H](O)[C@H](N=C(N)N)[C@@H](O)[C@@H]3N=C(N)N)O[C@@H](C)[C@]2(O)C=O)O[C@@H](CO)[C@H](O)[C@H]1O [STREPTOMYCIN]
MIC (Escherichia coli [1]): > 50000 µg/mL | MIC (Escherichia coli [2]): > 50000 µg/mL | MIC (Escherichia coli [3]): > 50000 µg/mL

Nc1ccc2cc3ccc(N)cc3nc2c1 [PROFLAVINE]
MIC (Escherichia coli [1]): 6.25 µg/mL (≈ 29.9 µM) | MIC (Escherichia coli [2]): 12.5 µg/mL (≈ 59.7 µM) | MIC (Escherichia coli [3]): 12.5 µg/mL (≈ 59.7 µM)

O=C(O)c1cn(C2CC2)c2cc(N3CCNCC3)c(F)cc2c1=O [CIPROFLOXACIN]
Activity (Neisseria gonorrhoeae [7]): Active | pKd [5]: 4.04 | Activity [8]: Active | pKd [6]: 3.92

C[n+]1ccc(-c2cc[n+](C)cc2)cc1.[Cl-].[Cl-] [PARAQUAT DICHLORIDE]
MIC (Escherichia coli [1]): 156 µg/mL | MIC (Escherichia coli [2]): 156 µg/mL | MIC (Escherichia coli [3]): 156 µg/mL

CO[C@@H]1[C@@H](OC(N)=O)[C@@H](O)[C@H](Oc2ccc3c(O)c(NC(=O)c4ccc(O)c(CC=C(C)C)c4)c(=O)oc3c2C)OC1(C)C [NOVOBIOCIN]
MIC (Escherichia coli [1]): 1.56 µg/mL (≈ 2.55 µM) | MIC (Escherichia coli [2]): 3.12 µg/mL (≈ 5.1 µM) | MIC (Escherichia coli [3]): 3.12 µg/mL (≈ 5.1 µM)

N#CC(C#N)=NNc1cccc(Cl)c1 [CARBONYL CYANIDE M-CHLOROPHENYLHYDRAZONE]
MIC (Escherichia coli [1]): 6.25 µg/mL (≈ 30.5 µM) | inhibition [9]: Active | inhibition [10]: Active | MIC (Escherichia coli [2]): 6.25 µg/mL (≈ 30.5 µM) | inhibition (Neisseria gonorrhoeae [11]): Active | MIC (Escherichia coli [3]): 6.25 µg/mL (≈ 30.5 µM) | inhibition (Neisseria gonorrhoeae [12]): Active

CCn1cc(C(=O)O)c(=O)c2ccc(C)nc21 [NALIDIXIC ACID]
MIC (Escherichia coli [1]): 0.625 µg/mL (≈ 2.69 µM) | MIC (Escherichia coli [2]): 0.625 µg/mL (≈ 2.69 µM) | MIC (Escherichia coli [3]): 0.625 µg/mL (≈ 2.69 µM)

CN(C)c1ccc(O)c2c1C[C@H]1C[C@H]3[C@H](N(C)C)C(O)=C(C(N)=O)C(=O)[C@@]3(O)C(O)=C1C2=O [MINOCYCLINE]
MIC (Escherichia coli [1]): 0.625 µg/mL (≈ 1.37 µM) | MIC (Escherichia coli [2]): 0.625 µg/mL (≈ 1.37 µM) | MIC (Escherichia coli [3]): 0.625 µg/mL (≈ 1.37 µM)

CN[C@H](CC(C)C)C(=O)N[C@H]1C(=O)N[C@@H](CC(N)=O)C(=O)N[C@H]2C(=O)N[C@H]3C(=O)N[C@H](C(=O)N[C@H](C(=O)O)c4cc(O)cc(O)c4-c4cc3ccc4O)[C@H](O)c3ccc(c(Cl)c3)Oc3cc2cc(c3O[C@@H]2O[C@H](CO)[C@@H](O)[C@H](O)[C@H]2O[C@H]2C[C@](C)(N)[C@H](O)[C@H](C)O2)Oc2ccc(cc2Cl)[C@H]1O [VANCOMYCIN]
MIC (Escherichia coli [1]): 250 µg/mL (≈ 173 µM) | MIC (Escherichia coli [2]): 250 µg/mL (≈ 173 µM) | MIC (Escherichia coli [3]): 250 µg/mL (≈ 173 µM)

CC[n+]1c(-c2ccccc2)c2cc(N)ccc2c2ccc(N)cc21.[Br-] [HOMIDIUM BROMIDE]
MIC (Escherichia coli [1]): 7.81 µg/mL | Activity (Neisseria gonorrhoeae [4]): Active | Activity (Neisseria gonorrhoeae [7]): Active | pKd [5]: 5.01 | MIC (Escherichia coli [2]): 15.6 µg/mL | Activity [8]: Active | MIC (Escherichia coli [3]): 15.6 µg/mL | pKd [6]: 4.91

[Cl-].c1ccc([P+](c2ccccc2)(c2ccccc2)c2ccccc2)cc1 [TETRAPHENYLPHOSPHONIUM CHLORIDE]
MIC (Escherichia coli [1]): 12.5 µg/mL | MIC (Escherichia coli [2]): 25 µg/mL | MIC (Escherichia coli [3]): 25 µg/mL

COc1ccc2cc3[n+](cc2c1OC)CCc1cc2c(cc1-3)OCO2.[Cl-] [BERBERINE CHLORIDE]
MIC (Escherichia coli [1]): 31.2 µg/mL | MIC (Escherichia coli [2]): 250 µg/mL | MIC (Escherichia coli [3]): 250 µg/mL
